Tested on: U2OS
Test: Multiplex assay against U2OS
Assay type: toxicity, cell-based
Settings: human
How it was run: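 Compound was added to live cells that had been stained at seeding with Hoechst33342, BioTracker Green Microtubule Cytoskeleton Dye, MitoTracker Red and Annexin V Alexa Fluor 680, and imaging followed on a CQ1 microscope at 37°C and 5% CO2. CellPathfinder machine-learning gating divided cells into Hoechst high-intensity objects or normal cells, normal cells into healthy, pyknosed or fragmented nuclei, and pyknosed cells into mitotic or apoptotic. Tubulin, mitochondrial-mass and membrane-permeability phenotypes are per cents of healthy-nucleus cells.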

[1] = 12 h, 1 µM, compound concentration 1 uM, replicate 1
[2] = 12 h, 1 µM, compound concentration 1 uM, replicate 2
[3] = 12 h, 10 µM, compound concentration 10 uM, replicate 1
[4] = 12 h, 10 µM, compound concentration 10 uM, replicate 2
[5] = 24 h, 1 µM, compound concentration 1 uM, replicate 1
[6] = 24 h, 1 µM, compound concentration 1 uM, replicate 2
[7] = 24 h, 10 µM, compound concentration 10 uM, replicate 1
[8] = 24 h, 10 µM, compound concentration 10 uM, replicate 2
[9] = 48 h, 1 µM, compound concentration 1 uM, replicate 1
[10] = 48 h, 1 µM, compound concentration 1 uM, replicate 2
[11] = 48 h, 10 µM, compound concentration 10 uM, replicate 1
[12] = 48 h, 10 µM, compound concentration 10 uM, replicate 2

N#Cc1cc(F)cc(-c2nc(-c3ccc(F)cn3)no2)c1
Population Apoptotic (%) [1]: 55%
Population Fragmented Nuclei (%) [1]: 24%
Population Healthy Nuclei (%) [1]: 65%
Population Hoechst High Intensity Objects (%) [1]: 1%
Population Membrane Permeable-Phenotype (%) [1]: 5%
Population Mitochondria Different-Phenotype (%) [1]: 0%
Population Mitotic Cells (%) [1]: 44%
Population Normal (%) [1]: 98%
Population Pyknosed Nuclei (%) [1]: 10%
Population Tubulin-Different-Phenotype (%) [1]: 3%
Total Cell Count [1]: 178
Population Apoptotic (%) [2]: 100%
Population Fragmented Nuclei (%) [2]: 17%
Population Healthy Nuclei (%) [2]: 79%
Population Hoechst High Intensity Objects (%) [2]: 0%
Population Membrane Permeable-Phenotype (%) [2]: 6%
Population Mitochondria Different-Phenotype (%) [2]: 5%
Population Mitotic Cells (%) [2]: 0%
Population Normal (%) [2]: 99%
Population Pyknosed Nuclei (%) [2]: 4%
Population Tubulin-Different-Phenotype (%) [2]: 2%
Total Cell Count [2]: 101
Population Apoptotic (%) [3]: 76%
Population Fragmented Nuclei (%) [3]: 33%
Population Healthy Nuclei (%) [3]: 59%
Population Hoechst High Intensity Objects (%) [3]: 1%
Population Membrane Permeable-Phenotype (%) [3]: 8%
Population Mitochondria Different-Phenotype (%) [3]: 2%
Population Mitotic Cells (%) [3]: 23%
Population Normal (%) [3]: 98%
Population Pyknosed Nuclei (%) [3]: 6%
Population Tubulin-Different-Phenotype (%) [3]: 2%
Total Cell Count [3]: 196
Population Apoptotic (%) [4]: 88%
Population Fragmented Nuclei (%) [4]: 12%
Population Healthy Nuclei (%) [4]: 81%
Population Membrane Permeable-Phenotype (%) [4]: 7%
Population Mitochondria Different-Phenotype (%) [4]: 4%
Population Mitotic Cells (%) [4]: 11%
Population Tubulin-Different-Phenotype (%) [4]: 1%
Total Cell Count [4]: 151
Population Apoptotic (%) [5]: 90%
Population Fragmented Nuclei (%) [5]: 22%
Population Healthy Nuclei (%) [5]: 66%
Population Hoechst High Intensity Objects (%) [5]: 4%
Population Membrane Permeable-Phenotype (%) [5]: 8%
Population Mitochondria Different-Phenotype (%) [5]: 0%
Population Mitotic Cells (%) [5]: 9%
Population Normal (%) [5]: 95%
Population Pyknosed Nuclei (%) [5]: 11%
Population Tubulin-Different-Phenotype (%) [5]: 4%
Total Cell Count [5]: 197
Population Fragmented Nuclei (%) [6]: 8%
Population Healthy Nuclei (%) [6]: 84%
Population Hoechst High Intensity Objects (%) [6]: 0%
Population Membrane Permeable-Phenotype (%) [6]: 2%
Population Mitochondria Different-Phenotype (%) [6]: 3%
Population Mitotic Cells (%) [6]: 10%
Population Normal (%) [6]: 99%
Population Pyknosed Nuclei (%) [6]: 8%
Population Tubulin-Different-Phenotype (%) [6]: 2%
Total Cell Count [6]: 126
Population Apoptotic (%) [7]: 93%
Population Fragmented Nuclei (%) [7]: 32%
Population Healthy Nuclei (%) [7]: 60%
Population Hoechst High Intensity Objects (%) [7]: 1%
Population Membrane Permeable-Phenotype (%) [7]: 7%
Population Mitochondria Different-Phenotype (%) [7]: 0%
Population Mitotic Cells (%) [7]: 6%
Population Normal (%) [7]: 98%
Population Pyknosed Nuclei (%) [7]: 7%
Population Tubulin-Different-Phenotype (%) [7]: 2%
Total Cell Count [7]: 230
Population Apoptotic (%) [8]: 88%
Population Fragmented Nuclei (%) [8]: 9%
Population Healthy Nuclei (%) [8]: 85%
Population Hoechst High Intensity Objects (%) [8]: 0%
Population Membrane Permeable-Phenotype (%) [8]: 5%
Population Mitochondria Different-Phenotype (%) [8]: 1%
Population Mitotic Cells (%) [8]: 11%
Population Normal (%) [8]: 99%
Population Pyknosed Nuclei (%) [8]: 4%
Population Tubulin-Different-Phenotype (%) [8]: 1%
Total Cell Count [8]: 216
Population Apoptotic (%) [9]: 96%
Population Fragmented Nuclei (%) [9]: 18%
Population Healthy Nuclei (%) [9]: 71%
Population Hoechst High Intensity Objects (%) [9]: 1%
Population Membrane Permeable-Phenotype (%) [9]: 4%
Population Mitochondria Different-Phenotype (%) [9]: 0%
Population Mitotic Cells (%) [9]: 3%
Population Normal (%) [9]: 98%
Population Pyknosed Nuclei (%) [9]: 9%
Population Tubulin-Different-Phenotype (%) [9]: 2%
Total Cell Count [9]: 290
Population Apoptotic (%) [10]: 100%
Population Fragmented Nuclei (%) [10]: 15%
Population Healthy Nuclei (%) [10]: 79%
Population Mitochondria Different-Phenotype (%) [10]: 3%
Population Mitotic Cells (%) [10]: 0%
Population Pyknosed Nuclei (%) [10]: 5%
Population Tubulin-Different-Phenotype (%) [10]: 1%
Total Cell Count [10]: 199
Population Apoptotic (%) [11]: 85%
Population Fragmented Nuclei (%) [11]: 30%
Population Healthy Nuclei (%) [11]: 62%
Population Hoechst High Intensity Objects (%) [11]: 1%
Population Membrane Permeable-Phenotype (%) [11]: 6%
Population Mitochondria Different-Phenotype (%) [11]: 2%
Population Mitotic Cells (%) [11]: 14%
Population Normal (%) [11]: 98%
Population Pyknosed Nuclei (%) [11]: 7%
Population Tubulin-Different-Phenotype (%) [11]: 3%
Total Cell Count [11]: 282
Population Apoptotic (%) [12]: 94%
Population Fragmented Nuclei (%) [12]: 10%
Population Healthy Nuclei (%) [12]: 84%
Population Membrane Permeable-Phenotype (%) [12]: 4%
Population Mitotic Cells (%) [12]: 5%
Population Pyknosed Nuclei (%) [12]: 5%
Population Tubulin-Different-Phenotype (%) [12]: 2%
Total Cell Count [12]: 344

— ChEMBL document CHEMBL5058577, “EUbOPEN Chemogenomics Library 2 (Multiplex)” (2022)
